According to ChEMBL document CHEMBL3875141, “2,4,5-Trisubstituted thiazole derivatives as HIV-1 NNRTIs effective on both wild-type and mutant HIV-1 reverse transcriptase: Optimization of the substitution of positions 4 and 5” (Eur J Med Chem, 2016):

Experiments:
[1] = Cytotoxicity against HEK293T cells at 10 uM after 48 hrs by cell proliferation assay; format: toxicity, cell-based; conditions: human, hek-293t
Procedure, shortened: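 HEK 293T cells seeded at 1×10^4 cells/well, treated next day with serially diluted compounds and cultured 48 h; viability read with a cell proliferation assay kit per manufacturer's instructions. Footnote reports testing at a final concentration of 10 μM.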

[2] = test system: Human immunodeficiency virus 1; test: Antiviral activity against wild-type HIV-1 NL4-3 harboring vesicular stomatitis virus glycoprotein infected in HEK293T cells pretreated with cells for 15 mins followed by viral infection measured after 48 hrs by luciferase reporter gene assay; format: functional, cell-based; conditions: Human immunodeficiency virus 1, NL4-3, HEK-293T
Procedure, shortened: (§1)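 VSV-G-pseudotyped HIV-1 (wild-type or RT mutant) produced by co-transfection of HEK293T cells (calcium phosphate), supernatant harvested 48 h, 0.22 µm filtered, normalised by p24 ELISA to 0.2 ng p24/mL.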

[3] = test system: Human immunodeficiency virus 1; test: Ratio of IC50 for HIV-1 NL4-3 harboring RT-K103N/V108I double mutant infected in HEK293T cells co-expressing vesicular stomatitis virus glycoprotein to IC50 for wild-type HIV-1 NL4-3 infected in HEK293T cells co-expressing vesicular stomatitis virus glycoprotein; format: functional, HEK-293T
Procedure, shortened: (§2)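 Fold change: mean IC50 against each RT-mutant VSV-G-pseudotyped virus divided by IC50 against wild-type pseudovirus. Both values come from the same HEK293T assay: 0.2 ng p24/mL inoculum, compound added 15 min before infection, luciferase read-out at 48 h.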

[4] = test system: Human immunodeficiency virus 1; test: Ratio of IC50 for HIV-1 NL4-3 harboring RT-K103N/G190A double mutant infected in HEK293T cells co-expressing vesicular stomatitis virus glycoprotein to IC50 for wild-type HIV-1 NL4-3 infected in HEK293T cells co-expressing vesicular stomatitis virus glycoprotein; format: functional, HEK-293T; procedure, shortened: as §2
[5] = test system: Human immunodeficiency virus 1; test: Ratio of IC50 for HIV-1 NL4-3 harboring RT-K103N/P225H double mutant infected in HEK293T cells co-expressing vesicular stomatitis virus glycoprotein to IC50 for wild-type HIV-1 NL4-3 infected in HEK293T cells co-expressing vesicular stomatitis virus glycoprotein; format: functional, HEK-293T; procedure, shortened: as §2
[6] = test system: Human immunodeficiency virus 1; test: Ratio of IC50 for HIV-1 NL4-3 harboring RT-Y188L mutant infected in HEK293T cells co-expressing vesicular stomatitis virus glycoprotein to IC50 for wild-type HIV-1 NL4-3 infected in HEK293T cells co-expressing vesicular stomatitis virus glycoprotein; format: functional, HEK-293T; procedure, shortened: as §2
[7] = test system: Human immunodeficiency virus 1; test: Ratio of IC50 for HIV-1 NL4-3 harboring RT-L100I/K103N double mutant infected in HEK293T cells co-expressing vesicular stomatitis virus glycoprotein to IC50 for wild-type HIV-1 NL4-3 infected in HEK293T cells co-expressing vesicular stomatitis virus glycoprotein; format: functional, HEK-293T; procedure, shortened: as §2
[8] = test system: Human immunodeficiency virus 1; test: Ratio of IC50 for HIV-1 NL4-3 harboring RT-Y181C mutant infected in HEK293T cells co-expressing vesicular stomatitis virus glycoprotein to IC50 for wild-type HIV-1 NL4-3 infected in HEK293T cells co-expressing vesicular stomatitis virus glycoprotein; format: functional, HEK-293T; procedure, shortened: as §2
[9] = test system: Human immunodeficiency virus 1; test: Ratio of IC50 for HIV-1 NL4-3 harboring RT-K103N mutant infected in HEK293T cells co-expressing vesicular stomatitis virus glycoprotein to IC50 for wild-type HIV-1 NL4-3 infected in HEK293T cells co-expressing vesicular stomatitis virus glycoprotein; format: functional, HEK-293T
[10] = test system: Human immunodeficiency virus 1; test: Antiviral activity against HIV-1 NL4-3 harboring RT-K103N/Y181C double mutant infected in HEK293T cells coexpressing vesicular stomatitis virus glycoprotein pretreated with cells for 15 mins followed by viral infection measured after 48 hrs by luciferase reporter gene assay; format: functional, cell-based; conditions: hek-293t; procedure, shortened: as §1
[11] = test system: Human immunodeficiency virus 1; test: Antiviral activity against HIV-1 NL4-3 harboring RT-K103N/V108I double mutant infected in HEK293T cells coexpressing vesicular stomatitis virus glycoprotein pretreated with cells for 15 mins followed by viral infection measured after 48 hrs by luciferase reporter gene assay; format: functional, cell-based; conditions: hek-293t; procedure, shortened: as §1
[12] = test system: Human immunodeficiency virus 1; test: Antiviral activity against HIV-1 NL4-3 harboring RT-K103N/G190A double mutant infected in HEK293T cells coexpressing vesicular stomatitis virus glycoprotein pretreated with cells for 15 mins followed by viral infection measured after 48 hrs by luciferase reporter gene assay; format: functional, cell-based; conditions: hek-293t; procedure, shortened: as §1
[13] = test system: Human immunodeficiency virus 1; test: Antiviral activity against HIV-1 NL4-3 harboring RT-K103N/Y188L double mutant infected in HEK293T cells coexpressing vesicular stomatitis virus glycoprotein pretreated with cells for 15 mins followed by viral infection measured after 48 hrs by luciferase reporter gene assay; format: functional, cell-based; conditions: hek-293t; procedure, shortened: as §1
[14] = test system: Human immunodeficiency virus 1; test: Antiviral activity against HIV-1 NL4-3 harboring RT-K103N/P225H double mutant infected in HEK293T cells coexpressing vesicular stomatitis virus glycoprotein pretreated with cells for 15 mins followed by viral infection measured after 48 hrs by luciferase reporter gene assay; format: functional, cell-based; conditions: hek-293t; procedure, shortened: as §1
[15] = test system: Human immunodeficiency virus 1; test: Antiviral activity against HIV-1 NL4-3 harboring RT-Y188L mutant infected in HEK293T cells coexpressing vesicular stomatitis virus glycoprotein pretreated with cells for 15 mins followed by viral infection measured after 48 hrs by luciferase reporter gene assay; format: functional, cell-based; conditions: hek-293t; procedure, shortened: as §1
[16] = test system: Human immunodeficiency virus 1; test: Antiviral activity against HIV-1 NL4-3 harboring RT-L100I/K103N double mutant infected in HEK293T cells coexpressing vesicular stomatitis virus glycoprotein pretreated with cells for 15 mins followed by viral infection measured after 48 hrs by luciferase reporter gene assay; format: functional, cell-based; conditions: hek-293t; procedure, shortened: as §1
[17] = test system: Human immunodeficiency virus 1; test: Antiviral activity against HIV-1 NL4-3 harboring RT-Y181C mutant infected in HEK293T cells coexpressing vesicular stomatitis virus glycoprotein pretreated with cells for 15 mins followed by viral infection measured after 48 hrs by luciferase reporter gene assay; format: functional, cell-based; conditions: hek-293t; procedure, shortened: as §1
[18] = test system: Human immunodeficiency virus 1; test: Antiviral activity against HIV-1 NL4-3 harboring RT-K103N mutant infected in HEK293T cells coexpressing vesicular stomatitis virus glycoprotein pretreated with cells for 15 mins followed by viral infection measured after 48 hrs by luciferase reporter gene assay; format: functional, cell-based; conditions: hek-293t; procedure, shortened: as §1
[19] = test system: Human immunodeficiency virus 1; test: Ratio of IC50 for HIV-1 NL4-3 harboring RT-K103N/Y181C double mutant infected in HEK293T cells co-expressing vesicular stomatitis virus glycoprotein to IC50 for wild-type HIV-1 NL4-3 infected in HEK293T cells co-expressing vesicular stomatitis virus glycoprotein; format: functional, HEK-293T; procedure, shortened: as §2
[20] = test system: Human immunodeficiency virus 1; test: Ratio of IC50 for HIV-1 NL4-3 harboring RT-K103N/Y188L double mutant infected in HEK293T cells co-expressing vesicular stomatitis virus glycoprotein to IC50 for wild-type HIV-1 NL4-3 infected in HEK293T cells co-expressing vesicular stomatitis virus glycoprotein; format: functional, HEK-293T; procedure, shortened: as §2
[21] = Inhibition of wild-type HIV-1 reverse transcriptase RNA-dependent DNA polymerase activity assessed as reduction in digoxigenin-11-dUTP incorporation using poly(rA)/oligo(dT) as template/primer incubated for 1 hr; set-up: species or system Human immunodeficiency virus 1

Row | Compound | Activity [1] | IC50 [2] [nM] | Ratio IC50 [3] | Ratio IC50 [4] | Ratio IC50 [5] | Ratio IC50 [6] | Ratio IC50 [7] | Ratio IC50 [8] | Ratio IC50 [9] | IC50 [10] [nM] | IC50 [11] [nM] | IC50 [12] [nM] | IC50 [13] [nM] | IC50 [14] [nM] | IC50 [15] [nM] | IC50 [16] [nM] | IC50 [17] [nM] | IC50 [18] [nM] | Ratio IC50 [19] | Ratio IC50 [20] | also measured
1 | Clc1ccc(-c2nc(NCc3ccc4c(c3)CCO4)sc2Cc2c(Cl)cccc2Cl)c(Cl)c1 | Non-Toxic | 71 | – | – | – | – | – | – | – | – | – | – | – | – | – | – | – | – | – | – | –
2 | COc1ccccc1Cc1sc(NCc2ccc3c(c2)CCO3)nc1-c1ccc(F)cc1F | Non-Toxic | 44.7 to 45 | 17 | 11 | 23.5 | >223.7 | 19.5 | 2.9 | 6.5 | 450 | 760 | 490 | > 10000 | 1050 | > 10000 | 870 | 130 | 290 | 10.1 | >223.7 | –
3 | COc1cccc(Cc2sc(NCc3ccc4c(c3)CCO4)nc2-c2ccccc2)c1 | Non-Toxic | 136 | – | – | – | – | – | – | – | – | – | – | – | – | – | – | – | – | – | – | –
4 | COc1ccccc1Cc1sc(NCc2ccc3c(c2)CCO3)nc1-c1ccccc1 | Non-Toxic | 72 | 21.3 | 8.1 | 69.2 | >223.7 | 73.8 | 8.8 | 12.2 | 9560 | 1530 | 580 | > 10000 | 4980 | > 10000 | 5310 | 512 | 880 | 132.8 | >223.7 | –
5 | COc1ccc(Cc2sc(NCc3ccc4c(c3)CCO4)nc2-c2ccccc2)cc1 | Non-Toxic | > 10000 | – | – | – | – | – | – | – | – | – | – | – | – | – | – | – | – | – | – | –
6 | Clc1ccc(Cc2sc(NCc3ccc4c(c3)CCO4)nc2-c2ccccc2)cc1 | Non-Toxic | > 10000 | – | – | – | – | – | – | – | – | – | – | – | – | – | – | – | – | – | – | –
7 | c1ccc(Cc2sc(NCc3ccc4c(c3)CCO4)nc2-c2ccccc2)cc1 | Non-Toxic | 239 | – | – | – | – | – | – | – | – | – | – | – | – | – | – | – | – | – | – | –
8 | Clc1cccc(Cl)c1Cc1sc(NCc2ccc3c(c2)CCO3)nc1-c1ccccc1 | Non-Toxic | 61.8 to 62 | 48.5 | 9.1 | >161.8 | >161.8 | 81.7 | 6.3 | 24.8 | > 10000 | 3000 | 560 | > 10000 | > 10000 | > 10000 | 5050 | 390 | 1530 | >161.8 | >161.8 | –
9 | Fc1cc(F)cc(Cc2sc(NCc3ccc4c(c3)CCO4)nc2-c2ccccc2)c1 | Non-Toxic | 37 to 37.2 | 279.6 | 53.8 | 135.2 | >268.8 | 31.5 | 149.5 | 37.9 | > 10000 | 10400 | 2000 | > 10000 | 5030 | > 10000 | 1170 | 5560 | 1410 | >268.8 | >268.8 | –
10 | Fc1ccc(Cc2sc(NCc3ccc4c(c3)CCO4)nc2-c2ccccc2)cc1 | Non-Toxic | 5670 | – | – | – | – | – | – | – | – | – | – | – | – | – | – | – | – | – | – | –
11 | O=C1Nc2ccc(Cl)cc2[C@@](C#CC2CC2)(C(F)(F)F)O1 [EFAVIRENZ] | – | 1.04 | – | – | – | – | – | – | – | 58.7 | – | – | 13800 | – | – | 2490 | – | – | – | – | –
12 | Cc1ccnc2c1NC(=O)c1cccnc1N2C1CC1 [NEVIRAPINE] | – | – | 90 | >322 | 177 | >322 | 161 | 2152 | 519 | > 10000 | – | > 10000 | > 10000 | – | > 10000 | 5000 | – | – | >322 | >322 | IC50 [21]: 2100 nM
